Bioassay records (PubChem)
SR-BI uptake up = activators of SR-BI mediated DiI-HDL uptake, primary screen, ldlA[mSR-BI] CHO cells, DiI fluorescence; 3 h; 100 = double the neutral-control signal; activation, % at 12.5 µM; actives 0.096% (n = 320,000); AID 504775, 2011;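 active means mean replicate activation of at least 60% and every replicate at or above 60%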;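 further: 0% = median plate neutral-control signal and 100% = twice that signal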
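Test system: SR-BI-overexpressing, LDLR-lacking CHO cells; Also added: labelled HDL, 10 µg/mL; Measured by: bottom-read cell fluorescence after medium removal, ex 550/em 595 nm; Timing: 3 h uptake period with compound, 37 °C; Buffer or medium: F12, 0.5% BSA, 25 mM HEPES; Doses: single compound concentration, delivered by pin transfer.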
CAL PDZ FP-1 = untagged CAL PDZ binding inhibitors, primary screen, biochemical, fluorescence polarization, HTS | Golgi-associated PDZ and coiled-coil motif-containing protein (Homo sapiens), Q9HD26 | purified CAL PDZ, TMR-peptide fluorescence polarization, 1 h | inhibition, % at 24.9 µM | actives 0.92% (n = 300,000);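 active means mean inhibition of at least 30% with at least half of replicates also reaching 30%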;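 further: 0% = DMSO neutral control and 100% = excess unlabeled competitor peptide PRC23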
SR-BI DiI inh = inhibitors of SR-BI mediated HDL lipid uptake, primary screen, ldlA[mSR-BI] cells, fluorescence, single point. ldlA[mSR-BI] CHO cells, DiI-HDL uptake fluorescence, 3 h. actives 0.96% (n = 320,000). Scavenger receptor class B member 1 (Mus musculus), Q61009. AID 488896, 2010. inhibition, % at 12.5 µM;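 active means mean replicate inhibition of at least 70% and a set share of replicates each scoring 70 or more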;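 further: 0% = median of neutral control wells and 100% = median of positive control wells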
Target sequence (Q61009 whole entry, looked up): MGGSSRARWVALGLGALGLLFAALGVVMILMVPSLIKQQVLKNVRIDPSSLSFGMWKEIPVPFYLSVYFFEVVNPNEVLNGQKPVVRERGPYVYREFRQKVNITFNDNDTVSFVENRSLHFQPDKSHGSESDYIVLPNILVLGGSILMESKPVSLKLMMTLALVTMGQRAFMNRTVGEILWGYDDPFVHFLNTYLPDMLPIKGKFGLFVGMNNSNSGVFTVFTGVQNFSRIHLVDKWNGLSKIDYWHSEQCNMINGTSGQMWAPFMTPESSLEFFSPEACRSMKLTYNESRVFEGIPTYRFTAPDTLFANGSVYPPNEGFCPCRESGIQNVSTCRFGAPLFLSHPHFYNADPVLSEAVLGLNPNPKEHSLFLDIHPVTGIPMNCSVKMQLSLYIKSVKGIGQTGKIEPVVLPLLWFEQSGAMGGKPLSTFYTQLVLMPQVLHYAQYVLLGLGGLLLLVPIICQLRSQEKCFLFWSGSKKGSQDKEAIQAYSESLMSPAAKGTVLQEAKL
CAL PDZ FP-2 = CAL PDZ peptide-binding inhibitors, primary screen, biochemical, fluorescence polarization, Cer-tagged CAL PDZ, HTS; AID 504414, 2011; actives 0.02% (n = 330,000); inhibition, % at 20 µM; purified CAL PDZ, TMR-peptide fluorescence polarization, 1 h; Golgi-associated PDZ and coiled-coil motif-containing protein (Homo sapiens), Q9HD26;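 active means highest replicate inhibition of at least 40%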;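 further: plate controls were DMSO neutral control wells for no effect and unlabeled competitor peptide control wells for full effect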
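Test system: tagged CAL PDZ domain / Buffer or medium: sodium phosphate/NaCl buffer pH 7.4 with TCEP, IgG, Thesit / Reagent: TMR-labelled reporter peptide T*-PRC34 bound in PDZ groove / Compound dosing: single point, 20 µM / Schedule: 1 h incubation at room temperature before polarization reading / Technique: fluorescence polarization (mP) / Benchmarks: unlabelled peptide, DMSO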
ATG4B inhibitor = ATG4B protease inhibitors, primary screen, biochemical, fluorescence, uHTS; actives 0.51% (n = 340,000); inhibition, % at 8.33 µM; Cysteine protease ATG4B (Homo sapiens), Q9Y4P1; ATG4B cleavage of LC3-PLA2, NBD-HPC fluorescence, 1 h; AID 504462, 2011; in the data active means inhibition above about 40%
ATG4B conf = ATG4B protease inhibitors, retest, confirmation, biochemical, fluorescence, single concentration; AID 504757, 2011; inhibition, % at 8.33 µM; shares compounds with ATG4B inhibitor; actives 92% (n = 320); ATG4B protease fluorescent substrate cleavage assay; in the data active means inhibition above about 39%
PLA2 counter = PLA2 enzyme inhibition, counter-screen for ATG4B inhibitor project, biochemical, single concentration, uHTS hits; shares compounds with ATG4B inhibitor; purified PLA2, NBD-C6-HPC fluorescence, 45 min; inhibition, % at 8.33 µM; actives 66% (n = 1,600); in the data active means inhibition above about 50%
An asterisk follows results filed as active; · = no result given. Shown are actives, neighbours in structure and some others; about 2.3% of the full set was active somewhere.

SMILES	SR-BI uptake up	CAL PDZ FP-1	SR-BI DiI inh	CAL PDZ FP-2	ATG4B inhibitor	PLA2 counter	others
O=C(O)CC(CC(=O)Nc1ccc(Oc2ccccc2)cc1)c1ccccc1 (configuration not stated)	17	-2	-17	-1	-7	·
N/C(=N/O)c1ccccc1N1CCC(Cc2ccccc2)CC1	10	-1	-10	-3	40*	58*
Cn1cccc1/C=C1\CCC/C(=C\c2cccn2C)C1=O	-62	-2	62	0	45*	59*
COc1cc(OC)cc(-c2nnc(SCc3c(F)cccc3Cl)o2)c1	-8	-5	8	-4	59*	58*
CCOc1ccc(-n2c(SCC(=O)Nc3ccc(OC)cc3)nc3c(c2=O)SCC3)cc1	8	-1	-8	1	10	·
COc1ccc(NC(=O)C(=O)NCCC2CCCCN2S(=O)(=O)c2ccc(F)cc2)cc1 (configuration not stated)	-2	·	2	-1	-10	·
COc1ccc(-c2csc(NC(=O)c3ccccc3NS(=O)(=O)c3ccc(F)c(F)c3)n2)cc1	·	42*	·	0	69*	80*
CN1CCN(CCC(=O)N/N=C/c2cc([N+](=O)[O-])ccc2OC(F)F)CC1	-5	4	5	0	-6	·
CC(OC(=O)c1ccc2c(c1)S(=O)(=O)c1ccccc1C2=O)C(N)=O (configuration not stated)	·	·	·	0	-1	·
CN(Cc1ccccc1)S(=O)(=O)c1ccc(NC(=S)NC(=O)C2CCCC2)cc1	-52	0	52	0	50*	44
O=C(CSc1nc2ccccc2c(=O)n1Cc1ccccc1)Nc1ccc(Br)cc1C(=O)O	-10	-6	10	-2	45*	39	ATG4B conf=60*
O=C(COC(=O)c1cc(=O)[nH]c2ccccc12)Nc1ccc(Cl)c(S(=O)(=O)N2CCOCC2)c1	-23	-7	23	-5	-24	·
COc1ccc(C(=O)c2cnc3ccccc3c2-c2ccccc2)cc1	-36	-1	36	-2	72*	83*
CC(C)CCOc1ccc(/C=C2\CCn3c2nc2cc(C(=O)O)ccc2c3=O)cc1	-15	-8	15	-8	97*	92*
O=C(NC(Cc1c[nH]c2ccccc12)C(=O)Nc1ccc(F)c([N+](=O)[O-])c1)c1cccs1 (configuration not stated)	-2	-6	2	-1	71*	81*
Cc1ccc(C)c(CNC(=O)Nc2ccccc2)c1	·	·	·	0	49*	51*
COc1cc(/C=C/C(=O)c2ccc3c(c2)OCO3)cc(OC)c1OC	-24	11	24	-3	-6	·
COc1ccc2[nH]c(C(=O)N3CCc4ccccc4C3)c(C)c2c1	·	-5	30	-2	62*	64*
CCOc1ccc(-n2c(SCc3ccc(C(=O)OC)o3)nc3c(c2=O)SCC3)cc1	-30	1	30	·	60*	77*
CCOc1ccccc1/C=N/NC(=O)c1c(C)nc2ccc(Br)cn12	-66	-4	66	1	-18	·
Cc1ccc(OC(C)C(=O)N2CC(=O)Nc3ccccc32)cc1 (configuration not stated)	·	6	·	-2	14	·
CC1(C)C2CCC1(C)C1(C2)NC(=O)c2ccccc2O1 (configuration not stated)	9	0	-9	-1	45*	34	ATG4B conf=70*
O=C(/C=C/c1ccccc1)NC(NC(=S)Nc1cc(Cl)ccc1Cl)C(Cl)(Cl)Cl (configuration not stated)	-1	-2	1	-3	42*	30
CCOC(=O)c1cnn(-c2nc(CC)nc3sc4c(c23)CCC4)c1N	-2	-5	2	0	-3	·
Cc1c(NS(=O)(=O)c2ccccc2)c(=O)n(-c2ccccc2)n1C	28	0	-28	0	-13	·
SMILES	SR-BI uptake up	CAL PDZ FP-1	SR-BI DiI inh	CAL PDZ FP-2	ATG4B inhibitor	PLA2 counter	others
CCOc1cccc(CNn2cnnc2)c1OCc1ccccc1Cl	-35	-4	35	0	-4	·
O=C(Nc1ccc(S(=O)(=O)N2CCOCC2)cc1)c1ccc(Cl)c([N+](=O)[O-])c1	-17	-4	17	-1	-5	·
Cc1ccccc1OCC(=O)Nc1cc(S(=O)(=O)N2CCCCC2)ccc1N1CCN(C)CC1	-6	4	6	-1	46*	50*
CC(=O)NS(=O)(=O)c1ccc(N=c2ssc3c2-c2ccc(C)cc2NC3(C)C)cc1	9	-4	-9	-1	19	·
C=CCSc1nnc(C)c(/C=C/Nc2ccc(Cl)cc2)n1	-49	-1	49	-1	-14	·
O=C(Nc1nc(-c2ccco2)c(-c2ccco2)s1)c1c(F)cccc1Cl	-29	-9	29	0	64*	79*
CCc1nc(N2CCN(S(C)(=O)=O)CC2)c2c3c(sc2n1)CCCC3	-31	1	31	-1	47*	50
CC(C)CC(=O)Nc1ccc(-c2nnn(CC(=O)NCc3ccco3)n2)cc1	-8	-2	8	-3	1	·
CCOC(=O)c1cc(-c2c(Cl)cccc2Cl)no1	4	-4	-4	0	50*	47
O=C(NCc1cccc(C(F)(F)F)c1)N1CCN(S(=O)(=O)c2ccccc2F)CC1	·	-5	·	-1	51*	46	ATG4B conf=61*
CCc1ccc2oc(-c3ccc(OC)cc3)cc(=Nc3cccc(C(=O)O)c3)c2c1	-2	-7	2	-2	81*	80*
Cc1cccc2nc(-c3ccccc3)nc(N3CCC(O)(c4ccc(Cl)cc4)CC3)c12	-39	·	39	-1	41*	23
N=C(N)c1ccc(N=Nc2c(O)ccc3c2[nH]c2ccccc23)cc1	-55	-3	55	8	86*	18	ATG4B conf=38*
